Results from different studies.
Mode: inhibitor
rep main protease: Replicase polyprotein 1ab, main protease (rep, Severe acute respiratory syndrome coronavirus 2, UniProt P0DTD1)
rep methyltransferase: Replicase polyprotein 1ab, methyltransferase (rep, Severe acute respiratory syndrome coronavirus 2, UniProt P0DTD1)
rep papain-like protease: Replicase polyprotein 1ab, papain-like protease (rep, Severe acute respiratory syndrome coronavirus 2, UniProt P0DTD1)

CC(C)C[C@H](NC(=O)[C@@H](NC(=O)OCc1ccccc1)C(C)(C)C)C(=O)N(C)N(C#N)CCC(N)=O
IC50 (rep main protease; enzyme activity): 0.775 µM

O=[N+]([O-])c1ccc(Sc2cccc[n+]2[O-])c2nonc12
IC50 (rep main protease; enzyme activity): 0.1 µM

COc1cc(NS(=O)(=O)c2ccc(NC(=O)c3ccc4ccccc4c3)cc2)nc(OC)n1
IC50 (rep methyltransferase; enzyme activity): 59.2 µM

Nc1nnc(Sc2ncc([N+](=O)[O-])s2)s1
IC50 (rep main protease; enzyme activity): 0.03 µM

O=C(C1=C(O)C(=O)N(c2nc3ccc(F)cc3s2)C1c1cccc(F)c1)c1cccs1 (stereo not drawn)
IC50 (rep methyltransferase; enzyme activity): 109 µM

Clc1ccc(C(Cn2ccnc2)OCc2csc3c(Cl)cccc23)c(Cl)c1 (stereo not drawn)
IC50 (rep main protease; enzyme activity in cells): 7.45 µM

CCc1ccc(/C=C/C(=O)Nc2ccc(C(C)=O)cc2)o1
IC50 (rep main protease; enzyme activity): 5 µM

COC(=O)C1=C(C)NC(C)=C(C(=O)OCCN2CCN(C(c3ccccc3)c3ccccc3)CC2)C1c1cccc([N+](=O)[O-])c1 (stereo not drawn)
IC50 (rep main protease; enzyme activity, luciferase): > 240 µM

N#CC(C(N)=O)=C1Oc2c(cc(O)cc2-c2ccc(Cl)c(Cl)c2)S1
IC50 (rep methyltransferase; enzyme activity): 45 µM

COc1ccc2nc(S)[nH]c2c1
IC50 (rep main protease; enzyme activity): > 20 µM

Oc1ccc(O)cc1
IC50 (rep methyltransferase; enzyme activity): 12.2 µM

C[S+]([O-])CCCCN=C=S (stereo not drawn)
IC50 (rep main protease; enzyme activity): 5.5 µM

O=C(Cn1nnc2ccccc21)Nc1ccccc1N1CCc2sccc2C1
IC50 (rep main protease; enzyme activity, FRET): > 100 µM

COC(=O)C1=C(C(=O)OC)C(c2ccc(Cl)cc2)c2sc(=O)[nH]c2S1 (stereo not drawn)
IC50 (rep methyltransferase; enzyme activity): 74.9 µM

Sc1ncnc2nc[nH]c12
IC50 (rep papain-like protease; enzyme activity, FRET; pH 7.5): > 60 µM

CC[C@]12C=CCN3CC[C@@]4(c5cc([C@@]6(C(=O)OC)C[C@@H]7C[C@@H](C(C)(F)F)C[N@](CCc8c6[nH]c6ccccc86)C7)c(OC)cc5N(C)[C@H]4[C@@](O)(C(=O)OC)[C@@H]1OC(C)=O)[C@@H]32
IC50 (rep main protease; enzyme activity): > 20 µM

Cc1cc2c(C(C)C)c(O)c(O)c(C=O)c2c(O)c1-c1c(C)cc2c(C(C)C)c(O)c(O)c(C=O)c2c1O
IC50 (rep methyltransferase; enzyme activity): 11.6 µM

Cc1nocc1C(=O)N1Cc2ccccc2[C@@H](CNC(=O)c2cncc3ccc(F)cc23)C1
IC50 (rep main protease; enzyme activity): 56.8 µM

CC(C)c1nc(CN(C)C(=O)N[C@@H](CCN2CCOCC2)C(=O)N[C@H](CC[C@H](Cc2ccccc2)NC(=O)OCc2cncs2)Cc2ccccc2)cs1
IC50 (rep main protease; enzyme activity, luciferase): > 240 µM

COc1cc(C[C@@H](C)[C@@H](C)Cc2cc(O)c(OC)c(OC)c2)cc(O)c1OC
IC50 (rep papain-like protease; enzyme activity, FRET): 5.23 µM

CCOc1nc2cccc(C(=O)O)c2n1Cc1ccc(-c2ccccc2-c2nnn[nH]2)cc1
IC50 (rep main protease; enzyme activity): > 240 µM

CCOc1ccc(Nc2nc(-c3c(C)nc4ccccn34)cs2)cc1
IC50 (rep main protease; enzyme activity): 5.05 µM

O=C1c2ccccc2NC(c2cc(Br)ccc2O)N1N=Cc1cc(Br)ccc1O (stereo not drawn)
IC50 (rep main protease; enzyme activity in cells): > 40 µM

[H]/N=C(\N/C(=N/[H])NCCCCCCNC(=N)NC(=N)Nc1ccc(Cl)cc1)Nc1ccc(Cl)cc1
IC50 (rep methyltransferase; enzyme activity): 43.7 µM
